This note sets out measurements from ChEMBL document CHEMBL1130123, “Optimization of 3-(1H-indazol-3-ylmethyl)-1,5-benzodiazepines as potent, orally active CCK-A agonists” (J Med Chem, 1997).

Data set [1] deals with Rattus norvegicus. Put plainly: (§1) Maximal response at 0.5 umol/kg intraperitoneal dose. The class given is functional.
Data set [2] concerns Mus musculus. Nature of the data set: maximal response at 1 nmol/kg peroral dose. The class given is functional.
Data set [3] in a line: Volume of distribution at steady state at an intravenous dose of 6.3 mg/kg in rat. The class given is ADME, organism-based. Details: dose 6.3 mg/kg, route intravenous. The note with it: in vivo, read-out: Vss.
Data set [4] deals with Mus musculus. Put plainly: Maximal response at 1 nmol/kg intraperitoneal dose. The class given is functional.
Data set [5] in a line: Maximum concentration at an peroral dose of 6.2 mg/kg in rat. It is filed as ADME, organism-based. Details: dose 6.2 mg/kg, route oral. The following applies: in vivo, po.
The nature of data set [6]: Oral bioavailability in Long-Evans rats at an peroral dose of 6.2 mg/kg. The class given is ADME, organism-based. The following applies: rat, in vivo.
The test system of data set [7] is Mus musculus. Nature of the data set: Intraperitoneal dose that produces a half maximal response in mouse gall bladder emptying assay (in vivo). The following applies: ip. The class given is functional.
Data set [8] can be described thus: Maximum concentration at an intravenous dose of 6.3 mg/kg. The class given is ADME, organism-based. The note with it: rat, in vivo. Details: dose 6.3 mg/kg, route intravenous.
Data set [9] can be described thus: Maximum concentration at an intraduodenal dose of 6.6 mg/kg in rat. The class given is ADME, organism-based. Details: dose 6.6 mg/kg, route intraduodenal. The note with it: in vivo.
Data set [10] in a line: Total body clearance at an intravenous dose of 6.3 mg/kg in rat. The class given is ADME, organism-based. Details: dose 6.3 mg/kg, route intravenous. The following applies: in vivo.
The subject of data set [11] is Rattus norvegicus. Nature of the data set: Anorectic potency in rat was tested and intraperitoneal dose that produces a half maximal response (in vivo). The class given is functional. The note with it: ip.
Data set [12] can be described thus: Oral bioavailability in Long-Evans rats at an intraduodenal dose of 6.6 mg/kg. It is filed as ADME, organism-based. The note with it: rat, in vivo, other: intraduodenal.
Data set [13] can be described thus: Oral bioavailability in Long-Evans rats at an intravenous dose of 6.3 mg/kg; Not active. The class given is ADME, organism-based. The note with it: rat, in vivo.
For data set [14], the system named is Mus musculus. Nature of the data set: Peroral dose that produces a half maximal response in mouse gall bladder emptying assay (in vivo). The note with it: po. It is filed as functional.
Data set [15] in a line: Half life period at an intravenous dose of 6.3 mg/kg in rat. The class given is ADME, organism-based. Details: dose 6.3 mg/kg, route intravenous. The following applies: in vivo.
Data set [16] in a line: Maximum concentration at an intraduodenal dose of 5.2 mg/kg in rat. The following applies: in vivo. The class given is ADME, organism-based. Details: dose 5.2 mg/kg, route intraduodenal.
A short description of data set [17]: Maximum concentration at an intravenous dose of 5.2 mg/kg. The note with it: rat, in vivo. Set-up: dose 5.2 mg/kg, route intravenous. The class given is ADME, organism-based.
Data set [18] can be described thus: Half life period at an intravenous dose of 5.2 mg/kg in rat. The class given is ADME, organism-based. Details: dose 5.2 mg/kg, route intravenous. The following applies: in vivo.
The nature of data set [19]: Volume of distribution at steady state at an intravenous dose of 5.2 mg/kg in rat. The class given is ADME, organism-based. Details: dose 5.2 mg/kg, route intravenous. The note with it: in vivo, read-out: Vss.
Data set [20] is described as follows: Oral bioavailability in Long-Evans rats at an intraduodenal dose of 5.2 mg/kg. The class given is ADME, organism-based. The note with it: rat, in vivo, other: intraduodenal.
Data set [21] can be described thus: Total body clearance at an intravenous dose of 5.2 mg/kg in rat. Set-up: dose 5.2 mg/kg, route intravenous. It is filed as ADME, organism-based. The note with it: in vivo.
Data set [22] in a line: Oral bioavailability in Long-Evans rats at an intravenous dose of 5.2 mg/kg; Not active. It is filed as ADME, organism-based. The note with it: rat, in vivo.
Data set [23] has as its system Mus musculus. Nature of the data set: Maximal response at 1 nmol/kg peroral dose. The class given is functional.
A short description of data set [24]: Volume of distribution at steady state at an intravenous dose of 5.5 mg/kg in rat. It is filed as ADME, organism-based. Details: dose 5.5 mg/kg, route intravenous. The note with it: in vivo, read-out: Vss.
Data set [25] concerns Mus musculus. The data set is described as §1. The class given is functional.
Data set [26] in a line: Half life period at an intravenous dose of 5.5 mg/kg in rat. The class given is ADME, organism-based. Set-up: dose 5.5 mg/kg, route intravenous. The following applies: in vivo.
A short description of data set [27]: Total body clearance at an intravenous dose of 5.5 mg/kg in rat. The class given is ADME, organism-based. The following applies: in vivo. Details: dose 5.5 mg/kg, route intravenous.
Data set [28] can be described thus: Maximum concentration at an intravenous dose of 5.5 mg/kg in rat. It is filed as ADME, organism-based. Details: dose 5.5 mg/kg, route intravenous. The following applies: in vivo.
Data set [29] in a line: Oral bioavailability in Long-Evans rats at an peroral dose of 6.3 mg/kg. It is filed as ADME, organism-based. The note with it: rat, in vivo.
The target in data set [30] is T1, Gastrin/cholecystokinin type B receptor (Homo sapiens, UniProt P32239).
T1 sequence (P32239 whole entry): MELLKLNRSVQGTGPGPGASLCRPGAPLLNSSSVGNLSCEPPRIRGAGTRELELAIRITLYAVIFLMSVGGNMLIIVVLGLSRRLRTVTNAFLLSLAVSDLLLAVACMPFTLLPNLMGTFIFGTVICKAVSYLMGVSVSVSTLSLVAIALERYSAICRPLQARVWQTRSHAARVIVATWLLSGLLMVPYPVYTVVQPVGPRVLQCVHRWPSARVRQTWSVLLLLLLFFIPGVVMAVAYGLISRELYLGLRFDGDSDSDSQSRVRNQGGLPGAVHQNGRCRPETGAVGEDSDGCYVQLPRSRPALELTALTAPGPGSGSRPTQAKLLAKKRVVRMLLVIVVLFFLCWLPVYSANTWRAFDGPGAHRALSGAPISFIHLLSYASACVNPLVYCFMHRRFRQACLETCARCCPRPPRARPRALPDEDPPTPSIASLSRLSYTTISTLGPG
Nature of the data set: In vitro for binding affinity against human cholecystokinin type B receptor.

Data set [31] addresses T2, Cholecystokinin receptor type A (Homo sapiens, UniProt P32238).
T2 sequence (P32238 whole entry): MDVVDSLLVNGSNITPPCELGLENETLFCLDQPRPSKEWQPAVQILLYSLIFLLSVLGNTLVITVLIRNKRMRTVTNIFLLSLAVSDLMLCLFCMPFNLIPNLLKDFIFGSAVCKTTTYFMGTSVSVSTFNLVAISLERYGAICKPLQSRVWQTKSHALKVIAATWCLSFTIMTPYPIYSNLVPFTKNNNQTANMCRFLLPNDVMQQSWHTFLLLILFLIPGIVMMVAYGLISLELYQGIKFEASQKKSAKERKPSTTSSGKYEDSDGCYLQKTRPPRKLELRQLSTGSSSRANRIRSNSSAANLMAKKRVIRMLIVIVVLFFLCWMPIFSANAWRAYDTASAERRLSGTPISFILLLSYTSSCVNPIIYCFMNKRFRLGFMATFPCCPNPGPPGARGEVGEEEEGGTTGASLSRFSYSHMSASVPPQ
Nature of the data set: In vitro for binding affinity against human cholecystokinin type A receptor.

Data set [32] is described as follows: Maximum concentration at an peroral dose of 6.3 mg/kg in rat. The class given is ADME, organism-based. Set-up: dose 6.3 mg/kg, route oral. The note with it: in vivo, po.
The species entered for data set [33] is Cavia porcellus. Put plainly: In vitro functional efficacy relative to CCK-8 in inducing contraction of the isolated guinea pig gallbladder (GPGB) at a 1 uM concentration. In short, it runs like this:
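Isolated guinea pig gallbladder, ligand 1 μM, 30 min at 37 °C; maximal contraction expressed relative to CCK-8 (1 μM) = 100%; values ± 5%.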

For data set [34], the species on record is Cavia porcellus. Nature of the data set: In vitro functional agonist activity in the isolated guinea pig gall bladder, concentration at which 50% of the maximal contraction observed was reported. The note with it: read-out: ED50 (the source's name).

A word on the Cmax: it is the maximum level reached in the sampled fluid or tissue. One may read the bioavailability as the share of a dose that reaches the circulation, judged against a reference dose that is usually intravenous. A word on the ED50: it is the dose at which the effect has come halfway, by size or by number of responders. The low end stands for an effect at a small dose, the high end for a need for a large dose. As usually defined, the clearance is the rate of elimination divided by the concentration. Read a low clearance as a low capacity for elimination. As a reminder, the half-life is the time needed for the level to fall by half in the phase considered. As for `COc1ccc(N(C(=O)CN2C(=O)C(Cc3n[nH]c4ccccc34)C(=O)N(c3ccccc3)c3ccccc32)C(C)C)cc1` (stereo not drawn), the figures for the Max with Rattus norvegicus [1], in the data set with Mus musculus [2] and with Mus musculus [4] were 98%, 89% and 97%, respectively. The Vd in [3] came out at 5.17 L/kg. Further, the highest concentration (Cmax) in data set [5] stood at 20 ng/mL; in data set [8], 2100 ng/mL; in [9] it was 193 ng/mL. For the same compound, the bioavailability in [6] worked out at 8%; in [12], 16%. In addition, the figures for the ED50 in the data set with Mus musculus [7], in the data set on Rattus norvegicus [11] and with Mus musculus [14] were 0.0002 µmol/kg, 0.05 µmol/kg and 0.01 µmol/kg, respectively. Also, the clearance in data set [10] amounted to 38 mL/min/kg. In addition, the F result in data set [13] is “Not Active”. In [15], the half-life is 2.1 h.

Turning to `COc1ccc(N(C(=O)CN2C(=O)C(C)(Cc3n[nH]c4ccccc34)C(=O)N(c3ccccc3)c3ccccc32)C(C)C)cc1` (stereo not drawn), the Cmax in data set [16] came to 30 ng/mL; in [17], 3390 ng/mL. In data set [18], the half-life is 3.9 h. The Vd in data set [19] was found to be 4.31 L/kg. In data set [20], the bioavailability amounted to 15%. In data set [21], this compound yielded a clearance of 30 mL/min/kg. Also, in data set [22], the F entry was “Not Active”. Moreover, the Max in the data set on Mus musculus [23] was determined as 28%.

As a reminder, the IC50 is the point on the concentration scale where inhibition reaches its midpoint. Read a low IC50 as inhibition by little substance. `COc1ccc(N(C(=O)CN2C(=O)C(Cc3n[nH]c4ccccc34)(OC)C(=O)N(c3ccccc3)c3ccccc32)C(C)C)cc1` (stereo not drawn): the Vd in data set [24] stood at 7.63 L/kg. Moreover, the Max is 52% in the data set on Mus musculus [25], 89% with Mus musculus [4], 70% in the data set filed under Cavia porcellus [33] and 72% in the data set with Mus musculus [23]. In addition, the half-life in [26] was 3.4 h. In data set [27], the clearance is 35 mL/min/kg. Besides, the highest concentration (Cmax) in data set [28] amounted to 4900 ng/mL; in data set [32], 90 ng/mL. Moreover, the 50% effective dose (ED50) turned out to be 0.0003 µmol/kg with Mus musculus [7] and 0.1 µmol/kg in the data set on Mus musculus [14]. In [29], this compound returned a bioavailability of 5%. Besides, the results for the IC50 in data set [30] and in data set [31] were 3630 nM and 14.5 nM, respectively. Also, the EC50 in the data set filed under Cavia porcellus [34] came out at 70 nM.
